This is an account of results in ChEMBL document CHEMBL3393058 (Eur J Med Chem, 2014).

A short description of data set [1]: Solubility in buffer assessed as light scattering. It counts as physicochemical. The essentials:
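Light scattering of compounds in phosphatase assay buffer was measured by nephelometry against a buffer blank, across the concentration range used for IC50 determination.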

Data set [2] relates to HEK293. Description: Cytotoxicity against human HEK293 cells expressing human PRL-3 at 50 to 75 uM after 16 hrs by MTT assay. It counts as cell-based. The note with it: hek293, 16 h. Put shortly:
(§1)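 Tetracycline-induced stable HEK293 Flp-In T-REx lines (PRL-1, PRL-2, PRL-3 or empty vector) were seeded at 10000 cells/well. After 24 h, compound or DMSO was added for 16 h. MTT was then added in fresh medium for 4 h at 37 °C, formazan dissolved in DMSO, and A570 read. Data were normalized to DMSO vehicle, run in triplicate in ≥2 independent experiments, with two-sided t-test versus vehicle.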

Data set [3] has as its system HEK293. Description: Cytotoxicity against human HEK293 cells expressing human PRL-1 at 50 to 75 uM after 16 hrs by MTT assay. Type of data set: cell-based. The note with it: hek293, 16 h. Put shortly:
as §1

In data set [4] the test system is HEK293. Briefly: Cytotoxicity against human HEK293 cells expressing human PRL-2 at 50 to 75 uM after 16 hrs by MTT assay. The note with it: hek293, 16 h. It counts as cell-based. The essentials:
as §1

Data set [5] concerns HEK293. Briefly: Cytotoxicity against human HEK293 cells expressing empty vector at 75 uM after 16 hrs by MTT assay. The note with it: hek293, 16 h. It counts as cell-based. Put shortly:
as §1

Data set [6] has as its target T1, Protein tyrosine phosphatase type IVA 3 (Homo sapiens, UniProt O75365). Briefly: Inhibition of PRL3 (unknown origin) using DiFMUP as fluorogenic phosphate substrate assessed as DiFMUP dephosphorylation.
The target in data set [7] is T2, Protein tyrosine phosphatase type IVA 2 (Homo sapiens, UniProt Q12974).
T2 sequence (Q12974 whole entry): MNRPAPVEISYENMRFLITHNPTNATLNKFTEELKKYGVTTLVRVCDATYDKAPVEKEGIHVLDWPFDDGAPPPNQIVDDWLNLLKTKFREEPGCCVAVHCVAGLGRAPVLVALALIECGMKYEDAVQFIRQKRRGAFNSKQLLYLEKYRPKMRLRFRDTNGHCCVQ
Briefly: Inhibition of PRL2 (unknown origin) using DiFMUP as fluorogenic phosphate substrate assessed as DiFMUP dephosphorylation.

In data set [8] the target is T3, Protein tyrosine phosphatase type IVA 1 (Homo sapiens, UniProt Q93096).
T3 sequence (Q93096 whole entry): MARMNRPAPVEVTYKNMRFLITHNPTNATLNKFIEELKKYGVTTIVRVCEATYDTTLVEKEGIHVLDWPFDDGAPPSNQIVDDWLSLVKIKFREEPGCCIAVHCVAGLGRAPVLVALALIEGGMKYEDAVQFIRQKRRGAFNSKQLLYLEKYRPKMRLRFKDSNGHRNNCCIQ
Description: Inhibition of PRL1 (unknown origin) using DiFMUP as fluorogenic phosphate substrate assessed as DiFMUP dephosphorylation.

For data set [9], the species on record is Homo sapiens. Briefly: Selectivity index, 1 - (inhibition of PRL3/inhibition of VHR) at 50 uM.
The species entered for data set [10] is Homo sapiens. Description: Selectivity index, 1 - (inhibition of PRL3/inhibition of PTP1B) at 50 uM.
The species entered for data set [11] is Homo sapiens. Briefly: Selectivity index, 1 - (inhibition of PRL3/inhibition of TCPTP) at 50 uM.
The test system of data set [12] is HEK293. Briefly: Inhibition of cell proliferation of human HEK293 cells expressing human PRL-3 at 20 uM after 1 to 9 days by MTT assay. It counts as functional, cell-based. The essentials:
(§2)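 Stable HEK293 lines (PRL-3 or empty vector) were seeded at 1500 cells/well in tetracycline-containing growth medium. Compound or DMSO vehicle was added immediately after seeding. On each indicated day, MTT was added for 4 h at 37 °C, formazan dissolved in DMSO, and absorbance read at 570 nm, in triplicate.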

The subject of data set [13] is HEK293. Description: Inhibition of cell proliferation of human HEK293 cells expressing empty vector at 20 uM after 1 to 9 days by MTT assay. It counts as cell-based. The note with it: hek293, 20 µM. Put shortly: as §2
Data set [14] has as its target T1, Protein tyrosine phosphatase type IVA 3. The note with it: HEK293, 75 uM.
A short description of data set [15]: Drug localization in plasma membrane of HEK293 cells transfected with mKate-PRL-3 at 50 uM incubated for 30 mins by confocal microscopy. Type of data set: ADME. The note with it: human, hek293, 0.5 h. The essentials:
(§3)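 HEK293 cells were transfected with 0.1 μg mKate-PRL-3 18 h before imaging. Confocal imaging used a 63× oil objective, with mKate excited at 561 nm and compound at 405 nm.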

A short description of data set [16]: Drug localization in inner membrane compartments of HEK293 cells transfected with mKate-PRL-3 at 50 uM incubated for 30 mins by confocal microscopy. Type of data set: ADME. The note with it: human, hek293, 0.5 h. Put shortly:
as §3

The subject of data set [17] is HEK293. Description: Effect on cell proliferation of human HEK293 cells expressing human PRL-3 at 50 uM after 1 to 9 days by MTT assay. Type of data set: functional, cell-based. The essentials:
as §2

The test system of data set [18] is HEK293. Briefly: Effect on cell proliferation of human HEK293 cells expressing empty vector at 50 uM after 1 to 9 days by MTT assay. Type of data set: cell-based. The note with it: hek293, 50 µM. The essentials:
as §2

Data set [19] concerns the target T1, Protein tyrosine phosphatase type IVA 3. The note with it: HEK293, 50 uM.
For data set [20] the target is unchanged. The note with it: HEK293, 12 uM.
Data set [21] shares this target. The note with it: HEK293, 50 uM. This is another data set of the same source.
Data set [22] shares this target. The note with it: HEK293, 35 uM.
For data set [23] the target is unchanged. The note with it: HEK293, 25 uM.
Data set [24] shares this target. The note with it: HEK293, 12 uM. This is another data set of the same source.
Data set [25] addresses T4, Protein tyrosine phosphatase type IVA 2 (Homo sapiens) (UniProt Q12974).
T4 sequence (whole entry): T2 sequence (Q12974 whole entry)
The note with it: HEK293, 50 uM.

In data set [26] the target is T5, Protein tyrosine phosphatase type IVA 1 (Homo sapiens) (UniProt Q93096).
T5 sequence (whole entry): T3 sequence (Q93096 whole entry)
The note with it: HEK293, 50 uM.

≈ marks a conversion by molar mass, not a printed value. Calls of active or inactive are those of the source. The calls are words filed in the database; no cut-off is given here.

T1 sequence (O75365 whole entry): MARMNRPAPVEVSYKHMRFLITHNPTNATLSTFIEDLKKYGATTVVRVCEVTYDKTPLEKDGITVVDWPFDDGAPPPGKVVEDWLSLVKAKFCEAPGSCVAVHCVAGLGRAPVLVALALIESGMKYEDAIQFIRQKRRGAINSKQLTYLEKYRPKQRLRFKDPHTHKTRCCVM

As for `C=CCOC(=O)/C(C#N)=C/c1ccc(O)c(Br)c1`, in [1], the solubility (kinetic) is 311 µM (≈ 95.8 µg/mL). The Activity entry in the data set with HEK293 [2] was “Non-toxic”; with HEK293 [3] it was “Non-toxic”; with HEK293 [4], “Non-toxic”; in the data set on HEK293 [5], “Toxic”.
Take `CCOC(=O)/C(C#N)=C/c1cc(Br)c(O)c(Br)c1`: the values for the IC50 in data set [6] (read-out: IC50), in [7] (read-out: IC50) and in data set [8] (read-out: IC50) were 109 µM, 109 µM and 89.1 µM, respectively. Moreover, the solubility result in data set [1] is “soluble”. Further, the Activity entry in the data set with HEK293 [2], with HEK293 [3] and in the data set with HEK293 [4] was “Toxic” in each case. The Selectivity index in the data set filed under Homo sapiens [9] is 0.44; in the data set filed under Homo sapiens [10], 0.48; in the data set listed under Homo sapiens [11], 0.24.
Consider `Nc1c[nH]c(=O)c2cc(-c3ccccc3)sc12`, for which the solubility entry in data set [1] was “soluble”. The Activity result in the data set on HEK293 [2] was “Non-toxic”; in the data set on HEK293 [3] it was “Non-toxic”; with HEK293 [4] it was “Non-toxic”; in the data set on HEK293 [13], “Toxic”. Also, in the data set with HEK293 [12], the inhibition result is “Active”.
For the molecule `COc1cc(/C=C(\C#N)C(=O)OC(C)C)cc(Br)c1O`, the values for the IC50 in [6] (read-out: IC50), in data set [7] (read-out: IC50) and in data set [8] (read-out: IC50) were 69.4 µM, 69.4 µM and 56.7 µM, respectively. Besides, in [1], the kinetic solubility worked out at 144 µM (≈ 49 µg/mL). The Activity result in the data set on HEK293 [2], in the data set on HEK293 [3] and in the data set with HEK293 [4] was “Non-toxic” in each case. Moreover, the Selectivity index in the data set filed under Homo sapiens [9] was 0.24; in the data set listed under Homo sapiens [10], 0.08; in the data set filed under Homo sapiens [11] it was -0.29.
On to `C=CCOC(=O)/C(C#N)=C/c1ccc(OC)cc1`, for which the IC50 entry in [6], in [7] and in data set [8] was “Not Active” each time.
With `O=C1NC(=S)S/C1=C/c1ccc(-c2ccccc2C(=O)O)o1`, in [6] (read-out: IC50), the IC50 was determined as 53 µM. Moreover, the solubility (kinetic) in data set [1] was 335 µM (≈ 111 µg/mL). The Activity entry with HEK293 [2] is on record as “Non-toxic”. In [14], the inhibition result is “inactive”. In addition, the Selectivity index in the data set listed under Homo sapiens [9] was 0.54; in the data set filed under Homo sapiens [10] it was 0.34; in the data set filed under Homo sapiens [11], 0.22.
For the molecule `O=C(O)c1ccc[n+]2c([O-])c(-c3ccccc3)sc12`, the solubility entry in [1] is “soluble”. Further, the Activity result with HEK293 [2], in the data set on HEK293 [3] and in the data set on HEK293 [4] was “Non-toxic” each time. Besides, the Selectivity index in the data set listed under Homo sapiens [9] was determined as 0.25; in the data set listed under Homo sapiens [10], 0.25; in the data set filed under Homo sapiens [11] it was 0.1.
Regarding `COC(=O)/C(C#N)=C/c1ccc(O)c(Br)c1`, the Drug uptake entry in data set [15] and in data set [16] was “Active” in each case.
As to `C=CCOC(=O)/C(C#N)=C/c1cc(Br)c(O)c(OC)c1`, the solubility (kinetic) in [1] turned out to be 138 µM (≈ 46.7 µg/mL). Moreover, the Activity result in the data set with HEK293 [2], in the data set on HEK293 [3], with HEK293 [4] and with HEK293 [18] was “Non-toxic” in each case. Also, the outcome in the data set on HEK293 [17] was inactive. For the same molecule, the Drug uptake entry in data set [15] is recorded as “Active”; in [16], “Not Active”. The inhibition entry in data set [14], in data set [19], in data set [21], in data set [22], in data set [23] and in data set [25] was “Active” each time. In [26], the inhibition result was “Active”. Also, the inhibition result in data set [20] and in [24] was “inactive” in each case.
